From PubChem BioAssay
ABCG2 block: human ABCG2 inhibition, ABCB1 as counter-screen | Q9UNQ0 | hit rate 0.1% among 190,000 | inhibition, % at 6.6 µM | IgMXP3 cells, JC-1 efflux, flow cytometry;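 active = inhibition above 80%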
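System: two drug-resistant human cell lines, ABCG2 and ABCB1; controls: nicardipine high and DMSO low controls; times: 10 min exposure at 25 °C with rotation, no wash; detection: flow cytometry of retained JC-1 fluorescence; read-out basis: percent efflux inhibition, scaled nicardipine 100% to DMSO 0%; doses: one concentration, 6.6 µM final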
RGS8-Gao reg: modulates binding of RGS8 to human Galphao. P09471. multiplexed bead flow cytometry; actives lie on both sides. response (percent of control binding), % at 10 µM. hit rate 0.34% among 220,000; in the data active = response below about 60% or above about 140%; inactive = in between;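 also: Galphao activated as the GDP aluminium fluoride complex binding bead-coupled RGS8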
RGS16-Gao HTS: RGS16-Galphao interaction regulator (human); O15492+P09471; bead-based flow cytometry RGS16-Galphao binding, fluorescence; actives lie on both sides; binding response (% of control), % at 10 µM; hit rate 0.38% among 220,000; AID 1441;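 also: Galphao activated by GDP with aluminum fluoride before binding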
RGS7-Gao reg: human RGS7-Galphao interaction regulation | Multiplexed bead flow cytometry, RGS7-Galphao binding; actives lie on both sides | hit rate 0.35% among 220,000 | binding response (% of control), % at 10 µM; in the data active = binding response below about 49% or above about 150%; inconclusive = no clear call, values can overlap the other calls; inactive = in between;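 also: fluorescent Galphao held in activated GDP-AlF4 state binding bead-coupled RGS7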
RGS4-Gao reg: human RGS4-Galphao interaction regulation; binding response (% of control), % at 10 µM; Multiplexed bead flow cytometry, RGS4-Galphao binding; actives lie on both sides; P09471; hit rate 0.33% among 220,000; in the data active = binding response below about 49% or above about 150%; inactive = in between;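 also: fluorescent Galphao activated with aluminum fluoride binding bead-coupled RGS4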
ABCB1 block: inhibitors of human ABCB1 transporter, ABCG2 counter-screen. AID 1326. CCRF-Adr cells, JC-1 efflux, flow cytometry. hit rate 0.067% among 190,000. inhibition, % at 6.6 µM; in the data active = inhibition above about 40%;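 also: higher value means more JC-1 retained so stronger ABCB1 efflux block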
RGS-Gao: regulators of human RGS4-Galphao interaction. RGS4–Galpha-o binding response, % at 10 µM. shares compounds with RGS16-Gao HTS. hit rate 99% among 1,600. AID 1504. multiplexed bead flow cytometry, RGS–Galpha-o binding;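 also: fluorescently labeled Galpha-o bound to GDP with aluminium fluoride binding biotinylated RGS beads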
Avidin counter: biotin-avidin bead binding disruption counter-screen | shares compounds with RGS16-Gao HTS | 1,700 tested, under 10 active | streptavidin beads, fluorescein-biotin binding, flow cytometry | AID 1783 | inhibition, % at 10 µM;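 active = inhibition above 50%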;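 also: median green fluorescence of gated singlet beads compared with DMSO control wells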
RGS8-Gao single: RGS8-Galphao interaction regulation, single point confirmation | shares compounds with RGS16-Gao HTS | bead-based flow cytometry RGS8-Galphao binding, fluorescence; actives lie on both sides | binding response (% of control), % at 10 µM | hit rate 3% among 1,700; in the data active = binding response below about 72% or above about 130%; inactive = in between;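 also: Galphao activated as GDP AlF4 complex before binding bead RGS8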
RGS7-Gao single: RGS7-Galphao interaction regulation, single point confirmation. response (percent of control binding), % at 10 µM. shares compounds with RGS16-Gao HTS. hit rate 7.8% among 1,700. bead-based flow cytometry RGS7-Galphao binding; actives lie on both sides. AID 1837; in the data active = response below about 75% or above about 130%; inactive = in between;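 also: fluorescent Galphao activated with GDP and aluminum fluoride binding bead-coupled RGS7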
RGS16-Gao single: RGS16-Galphao interaction regulation, single point confirmation; shares compounds with RGS16-Gao HTS; bead-based flow cytometry, RGS16-Galphao binding; actives lie on both sides; response (% of control binding), % at 10 µM; hit rate 4% among 1,700; AID 1838; in the data active = response below about 74% or above about 130%; inactive = in between;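 also: Galphao activated as the GDP aluminium fluoride complex binding bead-coupled RGS16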
RGS4-Gao confirm: RGS4-Galphao interaction regulation, single point confirmation; binding response (% of control), % at 10 µM; hit rate 4% among 1,700; shares compounds with RGS16-Gao HTS; AID 1840; RGS4-Galphao binding, multiplexed bead flow cytometry; actives lie on both sides; in the data active = binding response below about 74% or above about 130%; inactive = in between
RGS19-Gao conf: RGS19-Galphao interaction regulation, single point confirmation; response (percent of control binding), % at 10 µM; bead-based flow cytometry RGS19-Galphao binding; actives lie on both sides; shares compounds with RGS16-Gao HTS; hit rate 5% among 1,700; AID 1841; in the data active = response below about 50% or above about 160%; inactive = in between
Each line names hits and unclear results; the compound was inactive in the other large screens (follow-up assays come after a bar, where shown); [ ] = another dose, or the depositor's remark. This is a sample that favours compounds with a hit; in the whole collection about 0.83% have one here. Unless noted, no rule for the calls is given here.

COc1ccc(CNC(=O)c2ccc(NC(=O)C3CCCO3)cc2)cc1 (stereo not given)	none
COc1ccc(CNC(=O)NCc2ccc(OC)c(OC)c2)cc1OC	RGS7-Gao reg 157[activator] | RGS-Gao 115 | Avidin counter inactive | RGS8-Gao single inactive | RGS7-Gao single inactive | RGS16-Gao single inactive | RGS4-Gao confirm inactive | RGS19-Gao conf inactive
COc1ccc(NC(=O)NCCc2ccc(Cl)cc2)cc1OC	RGS8-Gao reg 12, RGS16-Gao HTS 0.8, RGS7-Gao reg -3.3, RGS4-Gao reg 7.0 | Avidin counter inactive | RGS8-Gao single inactive | RGS7-Gao single inactive | RGS16-Gao single inactive | RGS4-Gao confirm inactive | RGS19-Gao conf inactive
O=C(O)CCC(=O)Nc1sc2c(c1C(=O)Nc1ccccc1)CCCCC2	none
O=C(C1CC1)N1CCc2cc(Br)cc(S(=O)(=O)NCC3COc4ccccc4O3)c21 (stereo not given)	none
O=C(c1ccc(Cl)nc1)N1CCC(Cc2ccccc2)CC1	RGS7-Gao reg inconclusive (no result: ABCG2 block, ABCB1 block)
CCOP(=O)(OCC)C(C)(C)NC(=O)c1cc([N+](=O)[O-])cc([N+](=O)[O-])c1	none (no result: RGS8-Gao reg, RGS16-Gao HTS, RGS7-Gao reg, RGS4-Gao reg) | Avidin counter inactive | RGS8-Gao single inactive | RGS7-Gao single inactive | RGS16-Gao single inactive | RGS4-Gao confirm inactive | RGS19-Gao conf inactive
CCCCCCc1ccc(OCC(=O)OC)cc1OCC(=O)OC	none
CCCCOc1ccc(-c2nc(=S)[nH][nH]2)cc1	none (no result: RGS8-Gao reg) | Avidin counter inactive | RGS8-Gao single inactive | RGS7-Gao single inactive | RGS16-Gao single inactive | RGS4-Gao confirm inactive | RGS19-Gao conf inactive
COc1ccc(/C(C)=N/OCC(=O)N2CC3(C)CC2CC(C)(C)C3)cc1 (stereo not given)	RGS8-Gao reg 282[activator], RGS7-Gao reg 276[activator], RGS4-Gao reg 304[activator] | Avidin counter inactive | RGS8-Gao single inactive | RGS7-Gao single inactive | RGS16-Gao single inactive | RGS4-Gao confirm inactive | RGS19-Gao conf inactive
Cc1cc(Cl)ccc1N=c1ssnc1Cl	RGS16-Gao HTS 18.9 | RGS-Gao 83.4 | Avidin counter inactive | RGS8-Gao single inactive | RGS7-Gao single inactive | RGS16-Gao single inactive | RGS4-Gao confirm inactive | RGS19-Gao conf inactive
Cn1c(=O)c(Sc2ccccc2)c(O)c2ccccc21	RGS7-Gao reg inconclusive (no result: ABCG2 block, ABCB1 block)
CCCn1ncc(CN2CCN(CCc3ccccc3)C(CCO)C2)c1C (stereo not given)	none
Cc1ccccc1/C=C/c1nc2ccccc2c(=O)[nH]1	RGS8-Gao reg 42, RGS16-Gao HTS 14, RGS7-Gao reg inconclusive, RGS4-Gao reg 7.3 (no result: ABCG2 block, ABCB1 block) | Avidin counter inactive | RGS8-Gao single inactive | RGS7-Gao single inactive | RGS16-Gao single inactive | RGS4-Gao confirm inactive | RGS19-Gao conf inactive
Cc1ccc(-c2nn(CC(=O)N3CCOCC3)c(=O)c3ccccc23)cc1S(=O)(=O)N(C)C	RGS7-Gao reg inconclusive, RGS4-Gao reg 163.3[activator] (no result: ABCG2 block, ABCB1 block) | Avidin counter inactive | RGS8-Gao single inactive | RGS7-Gao single inactive | RGS16-Gao single inactive | RGS4-Gao confirm inactive | RGS19-Gao conf inactive
